Experimental data taken from ChEMBL document CHEMBL3600318, “Chemical synthesis of tetracyclic terpenes and evaluation of antagonistic activity on endothelin-A receptors and voltage-gated calcium channels” (Bioorg Med Chem, 2015).
Activity calls are given as the source filed them. The rule behind the calls is not given here.

Columns and labels:
[1] = (§1) Antagonist activity at endothelin A receptor in Mongolian gerbil spiral modiolar artery assessed as inhibition of ET-1-induced vasoconstriction at 0.1 to 1 uM […] followed by compound washout and again ET-1 addition by video microscopic analysis; format: tissue-based, Meriones unguiculatus
Meriones unguiculatus = species: Meriones unguiculatus; test: as §1; format: tissue-based
[2] = target: Voltage-dependent T-type calcium channel subunit alpha-1H (Mus musculus) (UniProt O88427); test: Inhibition of Cav3.2 T-type channel in C57/BC6 mouse DRG neurons assessed as inhibition of low-voltage activated Ca2+ currents by patch clamp method
Voltage-dependent T-type calcium channel subunit alpha-1H (Mus musculus), sequence (O88427 whole entry): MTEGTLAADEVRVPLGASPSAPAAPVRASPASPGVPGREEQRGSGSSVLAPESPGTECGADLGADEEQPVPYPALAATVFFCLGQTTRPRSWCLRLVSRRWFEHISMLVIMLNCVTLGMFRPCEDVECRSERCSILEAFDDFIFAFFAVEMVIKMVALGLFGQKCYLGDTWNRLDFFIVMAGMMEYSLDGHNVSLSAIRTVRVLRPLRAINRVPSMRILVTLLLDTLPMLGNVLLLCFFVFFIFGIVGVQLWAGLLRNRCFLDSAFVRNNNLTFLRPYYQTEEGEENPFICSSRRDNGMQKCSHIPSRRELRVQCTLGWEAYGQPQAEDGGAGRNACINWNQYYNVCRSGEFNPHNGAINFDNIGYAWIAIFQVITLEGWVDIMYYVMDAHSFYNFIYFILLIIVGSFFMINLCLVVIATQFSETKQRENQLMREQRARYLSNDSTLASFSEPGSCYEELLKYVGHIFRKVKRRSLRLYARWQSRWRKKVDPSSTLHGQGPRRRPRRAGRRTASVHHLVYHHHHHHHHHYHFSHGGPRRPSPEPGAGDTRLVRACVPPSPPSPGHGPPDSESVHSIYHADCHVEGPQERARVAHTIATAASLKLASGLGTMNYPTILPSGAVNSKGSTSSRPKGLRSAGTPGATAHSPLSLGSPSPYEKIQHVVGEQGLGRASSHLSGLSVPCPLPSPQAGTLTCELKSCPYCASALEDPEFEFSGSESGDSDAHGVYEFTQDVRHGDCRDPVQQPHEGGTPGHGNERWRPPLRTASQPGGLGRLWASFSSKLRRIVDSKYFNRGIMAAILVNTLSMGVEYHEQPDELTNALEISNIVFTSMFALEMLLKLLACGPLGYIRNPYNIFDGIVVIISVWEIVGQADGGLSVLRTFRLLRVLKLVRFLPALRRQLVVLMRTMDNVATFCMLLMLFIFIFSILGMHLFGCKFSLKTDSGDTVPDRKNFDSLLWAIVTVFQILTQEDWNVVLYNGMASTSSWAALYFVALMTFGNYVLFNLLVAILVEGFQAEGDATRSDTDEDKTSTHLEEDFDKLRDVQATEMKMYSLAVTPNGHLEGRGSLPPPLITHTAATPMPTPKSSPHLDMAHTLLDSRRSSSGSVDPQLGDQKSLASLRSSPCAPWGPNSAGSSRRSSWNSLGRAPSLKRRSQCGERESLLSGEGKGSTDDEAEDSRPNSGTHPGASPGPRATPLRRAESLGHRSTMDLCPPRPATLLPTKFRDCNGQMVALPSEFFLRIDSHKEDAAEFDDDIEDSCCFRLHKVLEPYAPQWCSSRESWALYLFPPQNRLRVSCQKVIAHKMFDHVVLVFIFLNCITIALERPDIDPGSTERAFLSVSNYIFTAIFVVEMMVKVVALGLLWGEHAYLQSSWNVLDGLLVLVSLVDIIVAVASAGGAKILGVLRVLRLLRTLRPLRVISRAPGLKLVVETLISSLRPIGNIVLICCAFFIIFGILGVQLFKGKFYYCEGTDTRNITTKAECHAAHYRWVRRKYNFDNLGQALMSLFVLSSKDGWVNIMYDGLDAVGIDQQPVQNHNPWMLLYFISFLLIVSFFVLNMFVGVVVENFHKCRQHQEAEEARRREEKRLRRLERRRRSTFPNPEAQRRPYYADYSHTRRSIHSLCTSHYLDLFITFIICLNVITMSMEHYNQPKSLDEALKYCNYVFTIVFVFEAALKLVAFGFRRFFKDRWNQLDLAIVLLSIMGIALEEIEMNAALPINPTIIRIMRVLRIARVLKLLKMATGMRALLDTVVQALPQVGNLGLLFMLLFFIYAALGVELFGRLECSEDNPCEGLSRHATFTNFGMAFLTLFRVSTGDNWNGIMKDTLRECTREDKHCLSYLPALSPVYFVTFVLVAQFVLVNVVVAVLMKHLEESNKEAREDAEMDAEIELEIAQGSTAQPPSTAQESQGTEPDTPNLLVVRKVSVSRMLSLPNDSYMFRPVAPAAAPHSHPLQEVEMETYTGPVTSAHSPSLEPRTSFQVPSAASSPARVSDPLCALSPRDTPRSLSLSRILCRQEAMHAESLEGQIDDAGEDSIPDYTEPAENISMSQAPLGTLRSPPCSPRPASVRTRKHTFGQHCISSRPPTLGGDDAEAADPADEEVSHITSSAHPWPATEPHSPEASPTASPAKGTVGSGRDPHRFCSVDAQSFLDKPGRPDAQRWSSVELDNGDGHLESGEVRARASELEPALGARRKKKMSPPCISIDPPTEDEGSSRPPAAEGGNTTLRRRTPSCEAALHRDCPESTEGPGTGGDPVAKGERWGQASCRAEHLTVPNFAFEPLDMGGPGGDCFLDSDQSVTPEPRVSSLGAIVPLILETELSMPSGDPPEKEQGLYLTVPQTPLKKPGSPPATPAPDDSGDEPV
Outline: (§2)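 Whole-cell voltage clamp at about 21 °C on large acutely dissociated DRG neurons from 1-2-month C57/BC6 mice, used within 2 days. Holding potential -90 mV, 100-ms steps in 10 mV increments every 2 s, giving low- and high-voltage-activated Ca2+ currents. Bath-applied compound 0.1–3 µM, vehicle 0.1% DMSO. IC50 from a logistic fit, mean ± SEM, n = 4 per point.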

Mus musculus [3] = species: Mus musculus; test: Inhibition of L-type Ca2+ channel in C57/BC6 mouse DRG neurons assessed as inhibition of high-voltage activated Ca2+ currents by patch clamp method; outline: as §2
Mus musculus [4] = species: Mus musculus; test: Inhibition of voltage-gated sodium channel in C57/BC6 mouse DRG neurons assessed as inhibition of voltage activated Na+ currents at 0.1 to 0.3 uM by patch clamp method
Outline: (§3)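 Whole-cell voltage clamp at about 21 °C on acutely dissociated mouse DRG neurons. TTX-sensitive inward Na+ currents elicited by steps to 0 mV for 20 ms, outward K+ currents by steps to 70 mV for 300 ms, at 0.1 Hz; stable 30 min under control. Compound bath-applied, time course followed; vehicle 0.1% DMSO.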

Mus musculus [5] = species: Mus musculus; test: Inhibition of voltage-gated potassium channel in C57/BC6 mouse DRG neurons assessed as inhibition of voltage activated […] currents at 0.1 to 0.3 uM by patch clamp method; outline: as §3
Mus musculus [6] = species: Mus musculus; test: Inhibition of voltage-gated sodium channel in C57/BC6 mouse DRG neurons assessed as inhibition of voltage activated Na+ currents at 3 uM by patch clamp method; outline: as §3
Mus musculus [7] = species: Mus musculus; test: Inhibition of voltage-gated potassium channel in C57/BC6 mouse DRG neurons assessed as inhibition of voltage activated […] currents at 3 uM by patch clamp method; outline: as §3
Endothelin-1 receptor [8] = target: T1, Endothelin-1 receptor (Rattus norvegicus, UniProt P26684); test: Antagonist activity at endothelin A receptor in rat A7r5 cells assessed as inhibition of ET-1-induced increase in cytosolic free Ca2+ level treated 1 min prior to ET-1 addition by fura-2 dye-based spectrofluorometric analysis; format: functional, cell-based
T1 sequence (P26684 whole entry): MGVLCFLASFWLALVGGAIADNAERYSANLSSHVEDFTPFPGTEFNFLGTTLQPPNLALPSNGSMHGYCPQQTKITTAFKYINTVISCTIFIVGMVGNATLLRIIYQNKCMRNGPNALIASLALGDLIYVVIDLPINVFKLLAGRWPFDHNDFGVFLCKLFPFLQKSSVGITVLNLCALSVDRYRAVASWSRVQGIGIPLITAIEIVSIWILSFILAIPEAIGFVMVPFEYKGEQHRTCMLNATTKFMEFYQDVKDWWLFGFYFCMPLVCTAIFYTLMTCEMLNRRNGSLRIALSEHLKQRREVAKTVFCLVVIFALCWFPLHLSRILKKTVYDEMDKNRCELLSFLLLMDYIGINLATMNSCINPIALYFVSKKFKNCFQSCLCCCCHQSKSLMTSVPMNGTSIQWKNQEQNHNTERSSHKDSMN

Endothelin-1 receptor [9] = target: T1, Endothelin-1 receptor; test: Antagonist activity at endothelin A receptor in Wistar rat thoracic aorta strips assessed as inhibition of ET1-induced vasoconstriction preincubated for 5 mins followed by ET1 addition

Structure (SMILES)	pA2 [1]	A2 (Meriones unguiculatus)	further results
CC1(C)C(=O)CC[C@]2(C)[C@H]3CCc4ccc(O)cc4[C@]3(C)CC[C@@H]12	6.7	–	–
CC1(C)C(=O)CC[C@]2(C)[C@H]3CC[C@@H]4CCC(=O)C[C@@]4(C#N)[C@]3(C)CC[C@@H]12	6.9	134 nM	–
CC1(C)C(=O)CC[C@]2(C)[C@H]3CCc4ccc(OCCO)cc4[C@]3(C)CC[C@@H]12	6.5	–	–
CC1(C)[C@@H]2CC[C@]3(C)[C@H](CC[C@@H]4CC=C(O[Si](C)(C)C(C)(C)C)C[C@]43C=N)[C@@]2(C)CCC12OCCO2 (single isomer, unassigned; (-))	7	93 nM	inhibition [2]: Dose-dependent effect; inhibition (Mus musculus [3]): Dose-dependent effect; inhibition (Mus musculus [4]): inactive; inhibition (Mus musculus [5]): inactive; inhibition (Mus musculus [6]): Active; inhibition (Mus musculus [7]): Active
CC1(C)CC[C@]2(C(=O)O)CC[C@]3(COC(=O)/C=C/c4ccc(O)c(O)c4)C(=CC[C@@H]4[C@@]5(C)CCC(=O)C(C)(C)[C@@H]5CC[C@]43C)[C@@H]2C1	7.1	85 nM	IC50 (Endothelin-1 receptor [8]): 11 nM; Ki (Endothelin-1 receptor [9]): 66 nM
CC1(C)C(=O)CC[C@]2(C)[C@H]3CC[C@@H]4CCC(=O)C=C4[C@]3(C)CC[C@@H]12	6.7	–	–
CC1(C)[C@@H]2CC[C@]3(C)[C@H](CC[C@@H]4CC[C@@]5(O)C[C@]43C=N5)[C@@]2(C)CCC12OCCO2	6.5	–	–
